Data taken from publication PMC10712300 (Protein and peptide letters, 2021).
Ends that are not written are not given here.

What was measured:
RIN-m cells [1] = assay: LDH cytotoxicity assay; type: cell-based; settings: 48 h at 37°C; for LDH release / plasma membrane damage, peptide alone: 12.8 μM IAPP alone; for LDH cytotoxicity of hIAPP mixed with animal IAPP: 12.8 μM hIAPP + 12.8 μM animal IAPP (1:1)
Procedure, shortened: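 RIN-m cells were plated overnight and refed with RPMI-1640 + 10% FBS. HFIP-dried IAPPs were resuspended in the same medium by scraping and 30 s vortexing. Each IAPP was added at 12.8 μM, or hIAPP + animal IAPP 1:1, for 48 h at 37°C, 5% CO2. Spontaneous (water) and maximum (lysis buffer) release wells ran 45 min. Supernatant reaction: 30 min RT dark, then stop. A450/A620; % cytotoxicity by kit equation.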

RIN-m cells [2] = assay: Cell morphology imaging; type: cell-based; settings: for RIN-m cell morphology, peptide alone: 12.8 μM IAPP alone (absence of hIAPP for animal variants); for RIN-m cell morphology, hIAPP mixed with animal IAPP: 12.8 μM hIAPP + animal IAPP, 1:1 ratio
[3] = test system: hIAPP aggregation / fibril formation; settings: cited from earlier work
[4] = cited from earlier work
[5] = patients with type 1 diabetes taking hIAPP mimetic supplements; cited from earlier work
[6] = AFM / amyloid fibril formation of an IAPP peptide by itself; type: physicochemical; settings: 37 μM hIAPP alone, 20 mM tris pH 7.40, 37°C, 40 min shaking, deposited onto mica
Procedure, shortened: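 HFIP stocks of peptide (0.125 mg/mL) were sonicated 10 min and held at −80°C. HFIP was removed under vacuum and peptide dissolved in 20 mM Tris pH 7.40. hIAPP was held at 37 μM, alone or with animal IAPP at 37 μM (1:1). Incubation: 37°C, 200 rpm, 40 min. Samples were spotted on fresh mica for 5 min, water-washed, dried, and imaged by AC-mode AFM without flattening.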

Row | Substance | LDH release / plasma membrane damage, peptide alone (RIN-m cells [1]) | LDH cytotoxicity of hIAPP mixed with animal IAPP (RIN-m cells [1]) | RIN-m cell morphology, peptide alone (RIN-m cells [2]) | RIN-m cell morphology, hIAPP mixed with animal IAPP (RIN-m cells [2]) | inhibition of hIAPP aggregation (literature) [3] | independent aggregation, fibril formation and toxicity to living cells [4] | average weight loss [5] | fibril formation of the peptide alone (AFM) [6]
1 | cat IAPP: synthetic naturally occurring cat variant of IAPP (KCNTATCATQRLANFLIRSSNNLGAILSPTNVGSNTY; ends and bridges not checked; cysteine pairing not given here; UniProt P12967 34-70, looked up) | some damage to the plasma membrane of the cells, but much less compared to hIAPP | decreased the toxicity of hIAPP and reduced the amount of damage to the plasma membrane | some rounding of cells and detaching from the plate | cells looking better than cells incubated with hIAPP alone | – | – | – | –
2 | rat IAPP: synthetic naturally occurring rat variant of IAPP, non-amyloidogenic | very little effect on the cellular plasma membrane | increased the amount of cytotoxicity in the cell | did not cause significant changes to RIN-m morphology | many cells with a round shape and detached from the plate | modest inhibitors of hIAPP aggregation | does not independently aggregate, form fibrils, or show toxicity to living cells | – | –
3 | pramlintide | – | – | – | – | – | – | about 2 kg | –
4 | Human Islet Amyloid Polypeptide (KCNTATCATQRLANFLVHSSNNFGAILSSTNVGSNTY; Islet amyloid polypeptide; UniProt P10997 34-70, looked up) [hIAPP, reference compound] | increased the release of LDH into the media | – | changes in cellular shape, formation of granular nuclear structures, and detachment of numerous cells from the plate surface | – | – | – | – | forms high-density plaques of fibrils
